Each structure is given as a SMILES string. pIC50: −log10 of the molar value.

By pIC50 is commonly meant the IC50 on a negative log10 scale, so that one unit is a factor of ten.

For test [1], the species on record is Rattus norvegicus. Briefly: In vitro percentage residual insulin secretion at 50 uM dose from rat pancreatic islets incubated in the presence of 16.7 mM glucose. The format is functional. In a few lines: (§1)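 Islets from fed Wistar rats (180–220 g), groups of 10, preincubated 30 min at 37 °C in salt medium with 2.8 mM glucose and 0.5% dialyzed albumin under O2/CO2. Then incubated 90 min at 37 °C with 16.7 mM glucose plus drug. Insulin measured by radioimmunoassay against a rat insulin standard; reported as percentage residual release.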

The species named for test [2] is Rattus norvegicus. The test can be described thus: Myorelaxant activity as percentage residual contractile activity in rat uterus at 50 uM concentration. The format is functional. The essentials: (§2)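 Uterus from fed Wistar rats (150–200 g) pretreated the day before with diethylstilboestrol dipropionate i.m. Tissue superfused at 37 °C. Contractions induced by 20 mU oxytocin injections at 10 min intervals, scored as AUC. Baseline (100%) is the mean of the last three constant responses. Each drug concentration tested with at least three injections; mean AUC expressed as percent of the drug-free response.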

The species named for test [3] is Rattus norvegicus. The test can be described thus: Myorelaxant activity as percentage residual contractile activity in rat uterus at 10 uM concentration. Format: functional. The essentials: as §2
The species entered for another test is Cavia porcellus. Briefly: In vitro inhibition electrically stimulated guinea pig ileum segment contraction. The format is functional. The essentials:
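Coaxial electrical stimulation with rectangular pulses (0.5 ms, 0.1 Hz, 5–25 V); isometric contraction recording. Drugs added at increasing concentrations until maximal effect.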

Test [4] is filed under the species Rattus norvegicus. The test can be described thus: Percentage residual insulin secretion at 10 uM dose from pancreatic islets incubated in the presence of 16.7 mM glucose. Format: functional. The essentials:
as §1

For test [5], the species on record is Rattus norvegicus. Briefly: In vitro inhibition of 30 mM KCl-induced contraction of rat aorta rings. Format: functional.
Test [6] is filed under the species Rattus norvegicus. Briefly: Percentage residual insulin secretion at 1 uM dose from pancreatic islets incubated in the presence of 16.7 mM glucose. The format is functional. In a few lines: as §1
A short description of test [7]: Myorelaxant activity in rat aorta with 1 uM glibenclamide and 30 mM KCL. Format: functional, tissue-based. In a few lines:
(§3)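 Endothelium-denuded transverse aortic rings (3–4 mm) from fed Wistar rats (250–300 g) held under 2 g tension in Krebs-bicarbonate at 37 °C, 95% O2/5% CO2. After 60 min equilibration, contracted with 30 mM or 80 mM KCl; drugs added cumulatively to maximal relaxation, with or without glibenclamide throughout (1 or 10 μM).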

Test [8] is filed under the species Rattus norvegicus. The test can be described thus: Myorelaxant activity in rat aorta in the presence 80 mM KCL. The format is functional. In a few lines: as §3
Test [9] in a line: Myorelaxant activity in rat aorta with 10 uM glibenclamide and 30 mM KCL. The format is functional, tissue-based. The essentials: as §3

For `C[C@H](Nc1nc(O)c2cc(Cl)ccc2n1)c1ccccc1`, the Secretion in the test listed under Rattus norvegicus [1] was determined as 12.9%; in the test filed under Rattus norvegicus [4] it was 76.9%. In addition, the results for the Activity in the test listed under Rattus norvegicus [2] and in the test listed under Rattus norvegicus [3] were 44.9% and 92.4%, respectively. Besides, the pIC50 was 4.88 in the test filed under Cavia porcellus and 5.77 in the test filed under Rattus norvegicus [5].
For the molecule `C[C@@H](Nc1nc(O)c2cc(Cl)ccc2n1)c1ccccc1`, the Secretion in the test listed under Rattus norvegicus [1] stood at 35%. In addition, the Activity worked out at 46.5% in the test filed under Rattus norvegicus [2] and 120% in the test listed under Rattus norvegicus [3]. Moreover, the pIC50 was 4.69 in the test listed under Cavia porcellus and 5.55 in the test listed under Rattus norvegicus [5].
As to `Oc1nc(NCc2ccccc2)nc2ccc(Br)cc12`, the Secretion in the test listed under Rattus norvegicus [1] was 75.7%. Further, the Activity in the test filed under Rattus norvegicus [2] is 76.6%; in the test filed under Rattus norvegicus [3], 76.8%. Further, in the test listed under Rattus norvegicus [5], the pIC50 is 5.12.
For `CC(Nc1nc(O)c2ccccc2n1)C(C)(C)C` (configuration not stated), the Secretion in the test listed under Rattus norvegicus [1] is 50.9%. The same molecule gave a negative-log IC50 (pIC50) in the test filed under Rattus norvegicus [5] of 4.91.
On to `Oc1nc(NCC2CCCCC2)nc2ccc(I)cc12`, for which the Secretion in the test listed under Rattus norvegicus [1] was 10%; in the test filed under Rattus norvegicus [4], 65.4%. The Activity is 97.9% in the test filed under Rattus norvegicus [2] and 96.8% in the test listed under Rattus norvegicus [3]. Further, the pIC50 in the test listed under Cavia porcellus was 4.59; in the test filed under Rattus norvegicus [5], 5.41.
As for `CC(C)C(C)NC1=NS(=O)(=O)c2cnccc2N1` (configuration not stated), the Secretion is 7.1% in the test filed under Rattus norvegicus [1], 26.8% in the test listed under Rattus norvegicus [4] and 70.5% in the test filed under Rattus norvegicus [6]. Besides, the negative logarithm of the IC50 (pIC50) in the test filed under Cavia porcellus was under 3.52; in the test filed under Rattus norvegicus [5], 3.81.
Regarding `C[C@@H](Nc1nc(O)c2cc(Cl)ccc2n1)C1CCCCC1`, the Secretion in the test filed under Rattus norvegicus [1] stood at 16.5%; in the test listed under Rattus norvegicus [4] it was 62.1%. For the same molecule, the negative-log IC50 (pIC50) was under 4.52 in [7]; 4.74 in the test filed under Rattus norvegicus [8]; 5.09 in the test filed under Cavia porcellus; under 4.52 in test [9]; 5.25 in the test listed under Rattus norvegicus [5]. Further, the Activity in the test filed under Rattus norvegicus [2] came to 90.7%; in the test filed under Rattus norvegicus [3] it was 108%.
Take `Oc1nc(NCc2ccccc2)nc2ccc(I)cc12`: in the test listed under Rattus norvegicus [1], the Secretion is reported as 82.8%. The Activity in the test listed under Rattus norvegicus [2] and in the test listed under Rattus norvegicus [3] was 106% in each case. Further, the figures for the pIC50 in the test filed under Cavia porcellus and in the test listed under Rattus norvegicus [5] were 5.06 and 5.85, respectively.
Consider `CC(C)Nc1nc(O)c2ccccc2n1`, for which, in the test filed under Rattus norvegicus [1], the Secretion was determined as 45.6%. Further, in the test filed under Rattus norvegicus [5], the pIC50 is 4.17.
In the case of `CCC(C)Nc1nc(O)c2cc(Cl)ccc2n1` (configuration not stated), the values for the Secretion in the test filed under Rattus norvegicus [1], in the test listed under Rattus norvegicus [4] and in the test listed under Rattus norvegicus [6] were 6%, 53.2% and 84.9%, respectively. The pIC50 was 4.35 in the test filed under Cavia porcellus and 4.86 in the test filed under Rattus norvegicus [5].
Consider `CC(C)Nc1nc(O)c2cc(Cl)ccc2n1`, for which the values for the Secretion in the test listed under Rattus norvegicus [1], in the test filed under Rattus norvegicus [4] and in the test filed under Rattus norvegicus [6] were 6.6%, 55.1% and 80.7%, respectively. The results for the Activity in the test filed under Rattus norvegicus [2] and in the test listed under Rattus norvegicus [3] were 61% and 78.7%, respectively. The pIC50 was 4.46 in the test listed under Rattus norvegicus [8], 4.13 in the test filed under Cavia porcellus and 4.76 in the test filed under Rattus norvegicus [5].
For the molecule `CC(C)C(C)Nc1nc(O)c2cc(Cl)ccc2n1` (configuration not stated), the Secretion in the test filed under Rattus norvegicus [1] is given as 10.2%; in the test filed under Rattus norvegicus [4], 61.9%; in the test filed under Rattus norvegicus [6], 81.3%. In addition, the negative-log IC50 (pIC50) was 4.23 in the test listed under Cavia porcellus and 4.79 in the test filed under Rattus norvegicus [5].
On to `Oc1nc(NCc2ccccc2)nc2ccc(Cl)cc12`, for which the Secretion in the test filed under Rattus norvegicus [1] turned out to be 82.5%. The Activity in the test listed under Rattus norvegicus [2] is recorded as 98.1%; in the test filed under Rattus norvegicus [3], 94.8%. Further, the negative logarithm of the IC50 (pIC50) in the test listed under Cavia porcellus is 4.88.
Take `CC(C)Nc1nc(O)c2cc(I)ccc2n1`: the Secretion is 12.2% in the test listed under Rattus norvegicus [1], 90.9% in the test filed under Rattus norvegicus [4] and 93.7% in the test listed under Rattus norvegicus [6]. Moreover, the pIC50 in test [7] is 4.43; in the test listed under Rattus norvegicus [8] it was 4.43; in the test filed under Cavia porcellus, 4.36; in test [9], 4.33; in the test listed under Rattus norvegicus [5] it was 4.92. Besides, the Activity in the test filed under Rattus norvegicus [2] is recorded as 41%; in the test listed under Rattus norvegicus [3], 77.6%.
As for `CCC(C)Nc1nc(O)c2cc(I)ccc2n1` (configuration not stated), the Secretion is 11.2% in the test listed under Rattus norvegicus [1], 77.5% in the test listed under Rattus norvegicus [4] and 94.9% in the test listed under Rattus norvegicus [6]. For the same molecule, the results for the pIC50 in the test filed under Cavia porcellus and in the test filed under Rattus norvegicus [5] were 4.63 and 5.05, respectively.
As to `C[C@H](Nc1nc(O)c2cc(Cl)ccc2n1)C1CCCCC1`, the Secretion is given as 8.9% in the test filed under Rattus norvegicus [1] and 43.6% in the test listed under Rattus norvegicus [4]. The Activity in the test filed under Rattus norvegicus [2] came out at 66.5%; in the test filed under Rattus norvegicus [3] it was 102%. Also, the negative-log IC50 (pIC50) in the test listed under Cavia porcellus is 4.82; in the test listed under Rattus norvegicus [5] it was 5.68.
With `CC(C)C(C)Nc1nc(O)c2cc(I)ccc2n1` (configuration not stated), the figures for the Secretion in the test filed under Rattus norvegicus [1], in the test filed under Rattus norvegicus [4] and in the test listed under Rattus norvegicus [6] were 30.6%, 87.7% and 94.7%, respectively. The pIC50 in the test filed under Cavia porcellus was 4.52; in the test listed under Rattus norvegicus [5] it was 5.39.
Take `Oc1nc(NCc2ccccc2)nc2ccccc12`: in the test listed under Rattus norvegicus [1], the Secretion is reported as 61.8%. In addition, the Activity in the test listed under Rattus norvegicus [2] turned out to be 47.4%; in the test filed under Rattus norvegicus [3], 97.2%. The pIC50 in the test filed under Rattus norvegicus [5] was 4.36.
For the molecule `Oc1nc(NCC2CCCCC2)nc2ccc(Cl)cc12`, the Secretion in the test listed under Rattus norvegicus [1] came to 26.5%; in the test filed under Rattus norvegicus [4] it was 90.1%. The Activity in the test listed under Rattus norvegicus [2] is recorded as 80.3%; in the test listed under Rattus norvegicus [3] it was 86%. For the same molecule, the negative logarithm of the IC50 (pIC50) in the test filed under Cavia porcellus was 4.62; in the test filed under Rattus norvegicus [5], 5.66.
As to `CC1=Nc2ccc(Cl)cc2S(=O)(=O)N1` [DIAZOXIDE], the Secretion in the test listed under Rattus norvegicus [1] is given as 28.8%; in the test filed under Rattus norvegicus [4], 70%; in the test filed under Rattus norvegicus [6], 78.9%. Further, the pIC50 is 4.07 in test [7]; under 3.52 in the test filed under Rattus norvegicus [8]; under 3.52 in the test listed under Cavia porcellus; 3.79 in test [9]; 4.71 in the test filed under Rattus norvegicus [5]. Moreover, the Activity in the test filed under Rattus norvegicus [2] worked out at 76.3%; in the test listed under Rattus norvegicus [3] it was 93.8%.
As to `CC(N/C(=N\C#N)Nc1ccncc1)C(C)(C)C` (configuration not stated) [PINACIDIL ANHYDROUS], the results for the Secretion in the test filed under Rattus norvegicus [1], in the test filed under Rattus norvegicus [4] and in the test listed under Rattus norvegicus [6] were 92.1%, 96% and 97.8%, respectively. Also, the pIC50 is 4.98 in [7]; 4.80 in the test filed under Rattus norvegicus [8]; 5.04 in the test filed under Cavia porcellus; 4.37 in test [9]; 6.30 in the test filed under Rattus norvegicus [5]. Besides, the Activity in the test listed under Rattus norvegicus [2] was 35.5%; in the test filed under Rattus norvegicus [3] it was 58.1%.

These data come from ChEMBL document CHEMBL1134549, “Original 2-alkylamino-6-halogenoquinazolin-4(3H)-ones and K(ATP) channel activity” (J Med Chem, 2001).
